According to the array DNA melting data of Ke et al. (doi:10.1101/2024.01.08.574731):

Key:
[1] = melting temperature; fluorescence melt of hairpins on a sequencing array, two-state fit, raised by 9.35 °C to match UV melts; conditions: sodium 0.088 M
Method in brief: (§1)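 Cy3 fluorescence of library hairpins on a sequenced MiSeq flow cell, with annealed Cy3 and quencher oligos, was imaged in 50 mM Na-HEPES pH 8.0, 25 mM NaCl in 2.5 °C steps up to 60 °C. Signals were normalised to pre-quench Cy3 and to control variants. Melting temperature and folding enthalpy came from bootstrapped two-state fits, inverse-variance combined over four replicates. Fitted temperatures were raised by 9.35 °C to match UV melts.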

[2] = folding enthalpy; higher = less favourable; fluorescence melt of hairpins on a sequencing array, two-state fit; conditions: sodium 0.088 M
Method in brief: as §1

GCCTCTGGAAACAGAAGC ((.((((....)))).))
Tm [1]: 35.6 °C | folding enthalpy [2]: -24.2 kcal/mol

GCCTCTTCGAAAGAAGGC (((..(((....))))))
Tm [1]: 39.4 °C | folding enthalpy [2]: -14.8 kcal/mol

GCCTGAGAAATCAGGC ((((((....))))))
Tm [1]: 62.5 °C | folding enthalpy [2]: -39.2 kcal/mol

GCCTGAGGAAACTTAGGC ((((.((....)).))))
Tm [1]: 48.8 °C | folding enthalpy [2]: -31.2 kcal/mol

GCCTGCCCGAAAGGGGGC (((..(((....))))))
Tm [1]: 58.1 °C | folding enthalpy [2]: -12.6 kcal/mol

GCCTGCGGAAACGCAGAC (.(((((....))))).)
Tm [1]: 50 °C | folding enthalpy [2]: -12.1 kcal/mol

GCCTGGAAACAGGC (((((....)))))
Tm [1]: 63.4 °C | folding enthalpy [2]: -27.1 kcal/mol

GCCTGGCGAAAGCAATGC ((.(.((....)).).))
Tm [1]: 26.9 °C | folding enthalpy [2]: -7.84 kcal/mol

GCCTGGCGAAAGCCCAGC ((..(((....)))..))
Tm [1]: 47.3 °C | folding enthalpy [2]: -10.9 kcal/mol

GCCTGGCGAAAGCCTCGC ((..(((....)))..))
Tm [1]: 45.3 °C | folding enthalpy [2]: -9.28 kcal/mol

GCCTGGGCGAAAGCCGGC (((..(((....))))))
Tm [1]: 55.2 °C | folding enthalpy [2]: -23.7 kcal/mol

GCCTGGGGAAACTCGGGC (((.(.(....).).)))
Tm [1]: 46.7 °C | folding enthalpy [2]: -31.8 kcal/mol

GCCTGGTCGAAAGACGGC (((..(((....))))))
Tm [1]: 52.2 °C | folding enthalpy [2]: -25.3 kcal/mol

GCCTGTCGAAAGACCGGC (((.(((....))).)))
Tm [1]: 55.8 °C | folding enthalpy [2]: -39.5 kcal/mol

GCCTGTCGAAAGACGGC (((.(((....))))))
Tm [1]: 56.5 °C | folding enthalpy [2]: -31.2 kcal/mol

GCCTGTGCGAAAGCAGGC (((..(((....))))))
Tm [1]: 56.5 °C | folding enthalpy [2]: -26.6 kcal/mol

GCCTGTGGAAACGCAGGC (((((.(....).)))))
Tm [1]: 59.9 °C | folding enthalpy [2]: -38 kcal/mol

GCCTGTGGAAACGTAGGC ((((..(....)..))))
Tm [1]: 48.2 °C | folding enthalpy [2]: -28 kcal/mol

GCCTTACGAAAGTACGGC (((.(((....))).)))
Tm [1]: 52.2 °C | folding enthalpy [2]: -46.5 kcal/mol

GCCTTAGGAAACTAAGAC (.(((((....))))).)
Tm [1]: 30.1 °C | folding enthalpy [2]: -13.8 kcal/mol

GCCTTCGAAAGAAAGGC ((((((....))).)))
Tm [1]: 54 °C | folding enthalpy [2]: -30.3 kcal/mol

GCCTTCGAAAGAACTGGC ((((((....)))..)))
Tm [1]: 35.7 °C | folding enthalpy [2]: -21.9 kcal/mol

GCCTTCGAAAGAAGCGGC ((((((....)))..)))
Tm [1]: 47.2 °C | folding enthalpy [2]: -18.1 kcal/mol

GCCTTCGAAAGAAGGGGC ((((((....)))..)))
Tm [1]: 53.8 °C | folding enthalpy [2]: -17.8 kcal/mol

GCCTTCGGAAACGAGGGC (((.(((....))).)))
Tm [1]: 56.7 °C | folding enthalpy [2]: -33.6 kcal/mol

GCCTTCTCGAAAGAGGGC (((..(((....))))))
Tm [1]: 44.3 °C | folding enthalpy [2]: -23.8 kcal/mol

GCCTTGCGAAAGCAAAGC ((.((((....)))).))
Tm [1]: 55.9 °C | folding enthalpy [2]: -14.9 kcal/mol

GCCTTGCGAAAGCAACGC ((.((((....)))).))
Tm [1]: 54.7 °C | folding enthalpy [2]: -14.3 kcal/mol

GCCTTGCGAAAGCAATGC ((.((((....)))).))
Tm [1]: 56.9 °C | folding enthalpy [2]: -17.4 kcal/mol

GCCTTGCGAAAGCACAGC ((..(((....)))..))
Tm [1]: 45.1 °C | folding enthalpy [2]: -7.49 kcal/mol

GCCTTGCGAAAGCACGGC (((.(((....))).)))
Tm [1]: 57.8 °C | folding enthalpy [2]: -49.4 kcal/mol

GCCTTGCGAAAGCATGGC (((.(((....))).)))
Tm [1]: 62.1 °C | folding enthalpy [2]: -44.8 kcal/mol

GCCTTGCGAAAGCGTGGC (((..((....))..)))
Tm [1]: 60.3 °C | folding enthalpy [2]: -22.8 kcal/mol

GCCTTGCGAAAGCTATGC ((.(.((....)).).))
Tm [1]: 44.5 °C | folding enthalpy [2]: -8.48 kcal/mol

GCCTTGGCGAAAGCCGGC (((..(((....))))))
Tm [1]: 56.9 °C | folding enthalpy [2]: -12.9 kcal/mol

GCCTTTCGAAAGAACGGC (((.(((....))).)))
Tm [1]: 48.8 °C | folding enthalpy [2]: -39.5 kcal/mol

GCCTTTGGAAACAAAAGC ((.((((....)))).))
Tm [1]: 29.3 °C | folding enthalpy [2]: -12.2 kcal/mol

GCCTTTGGAAACAAAGAC (.(((((....))))).)
Tm [1]: 34.7 °C | folding enthalpy [2]: -21.9 kcal/mol

GCCTTTGGAAACAAAGGC (((((((....)))))))
Tm [1]: 66.7 °C | folding enthalpy [2]: -38.4 kcal/mol

GCGAAAATCGC ((((...))))
Tm [1]: 45 °C | folding enthalpy [2]: -14.1 kcal/mol

GCGAAACATCGC ((((....))))
Tm [1]: 48.7 °C | folding enthalpy [2]: -21.5 kcal/mol

GCGAAACGAAAGTTACGC (((.(((....))).)))
Tm [1]: 58.6 °C | folding enthalpy [2]: -40.1 kcal/mol

GCGAAACGAAAGTTCGC (((.(((....))))))
Tm [1]: 62.7 °C | folding enthalpy [2]: -32.9 kcal/mol

GCGAAACGAAAGTTGCGC (((.(((....))).)))
Tm [1]: 65.7 °C | folding enthalpy [2]: -35.8 kcal/mol

GCGAAAGGAAACTCTCGC ((((.((....)).))))
Tm [1]: 38.3 °C | folding enthalpy [2]: -28.1 kcal/mol

GCGAAAGGAAACTTTCAC (.(((((....))))).)
Tm [1]: 32.6 °C | folding enthalpy [2]: -19.1 kcal/mol

GCGAAAGGAAACTTTCGC (((((((....)))))))
Tm [1]: 64.6 °C | folding enthalpy [2]: -44.2 kcal/mol
